Data published in the EternaBench riboswitch data.

What was measured:
[1] = tested on: MS2 coat protein; assay: apparent Kd, MS2 coat protein; higher = weaker binding; RNA-MaP array; tryptophan 2.4 mM where present
Method in brief: (§1)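 Stalled E. coli RNA polymerase transcribed the designs on Illumina sequencing-chip clusters. SNAP-549-labelled MS2 coat protein was titrated from 0.7 or 1.5 nM, doubling to 3 µM, without and then with constant ligand, in 100 mM Tris-HCl pH 7.5, 80 mM KCl, 4 mM MgCl2, BSA, DTT, yeast tRNA and Tween-20. Per-cluster binding curves were fitted to green signal normalised to red-channel RNA signal and control-cluster median Fmax. The apparent Kd is the median of the filtered fits.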

[2] = tested on: MS2 coat protein; assay: apparent Kd, MS2 coat protein; higher = weaker binding; RNA-MaP array; theophylline 2 mM where present
Method in brief: as §1

[3] = designed as: OFF switch for tryptophan, no ligand
[4] = ligand present: tryptophan, designed as: OFF switch for tryptophan
[5] = designed as: ON switch for tryptophan, no ligand
[6] = ligand present: tryptophan, designed as: ON switch for tryptophan
[7] = designed as: OFF switch for theophylline, no ligand
[8] = ligand present: theophylline, designed as: OFF switch for theophylline
[9] = designed as: ON switch for theophylline, no ligand
[10] = ligand present: theophylline, designed as: ON switch for theophylline

Sequence	apparent Kd [2, 7]	apparent Kd [2, 8]	apparent Kd [2, 9]	apparent Kd [2, 10]	further results
AUAAUAAUGUCGGCCGCCACUAUAAACAUGAGGAACAUGAGGAUCACCCAUGUAUGAGGAUCACCUAGGACCGGGACUAAUAUUA					apparent Kd [1, 3]: 47.6 nM; apparent Kd [1, 4]: 43.3 nM
GUCCUCAUGACGGCCGCCACUACACAUGAGGAUCACCCAUGUAAUGAUCCCUUAAAUGAUAAUAGUAGGACCGGGUCACUGUAAG					apparent Kd [1, 5]: 457 nM; apparent Kd [1, 6]: 699 nM
CCACUUUCUUUUAUCUUUCUUUCUUUGUUACGAGGACCGGUACGGCCGCCACUCGUGGUGUGUGGUACAUGAGGAUCACCCAUGU					apparent Kd [1, 5]: 23.7 nM; apparent Kd [1, 6]: 22.4 nM
AUCAUAAUAGCCUCGUGUAAUUAAAUGGAACGAGGACCGGUACGGCCGCCACUCGAUAUAAACAUGAGGAUCACCCAUGUAAGCA					apparent Kd [1, 3]: 65.5 nM; apparent Kd [1, 4]: 58.3 nM
AAUACAGUGUCGGCCGCCACUGAAACAUGACAUGAGACAUGAGGAUCACCCAUGUACAUAAUAAACAGGACCGGGACCCAUGUAU					apparent Kd [1, 5]: 37.9 nM; apparent Kd [1, 6]: 15.5 nM
CAAUAAGUACCGGUCCUCAGAUCCUCAUGACGAGGACCGGUACGGCCGCCACUCGAAACAUGAGGAUCACCCAUGUAAUAAUAAU					apparent Kd [1, 3]: 23 nM; apparent Kd [1, 4]: 28.4 nM
AGUUUAGACACGGCCGCCACUCGUGACAGAUUUCGCAGUGGUCUACAUGAGGAUCACCCAUGUCUGAGGACCGGGUGUUGAGUUU					apparent Kd [1, 3]: 144 nM; apparent Kd [1, 4]: 433 nM
GAGAGAGGAGUGCGGCGUGUUCCGCUCCGUCGAGGACCGGUACGGCCGCCACUCGACAUGAGGAUCACCCAUGUCCUCUCUCGCG					apparent Kd [1, 3]: 31.3 nM; apparent Kd [1, 4]: 13.8 nM
UCGUUUUAGUCGGCCGCCACUGGUCUCAUGUUCAACAUGAGGAUCACCCAUGUAUCUUAUUUUAACAGGACCGGGACGUAAUAGA					apparent Kd [1, 3]: 50.8 nM; apparent Kd [1, 4]: 19.8 nM
UAAGUUAGGGCGGCCGCCACUCGAACAUGAGGAUCACCCAUGUAAAUUAAUUAAAGGACAUGAAUGAGGACCGGGCCAAGUUAGA					apparent Kd [1, 5]: 15.7 nM; apparent Kd [1, 6]: 13.4 nM
AACAUACAGUUUUAGGUGGAUAUAAGGCGGCGAGGACCGGUACGGCCGCCACUCGCGUACAUGAGGAUCACCCAUGUCUGAAGCU					apparent Kd [1, 5]: 60.3 nM; apparent Kd [1, 6]: 46.5 nM
AGAUUCGACACGGCCGCCACUCGUGACAGAUUUCGCAGUGGUCAACAUGAGGAUCACCCAUGUCUGAGGACCGGGUGUUGAGUCU					apparent Kd [1, 3]: 33.5 nM; apparent Kd [1, 4]: 474 nM
AAACUUCGCAUAGGAAAACUAUGUGAAGAUCGAGGACCGGUACGGCCGCCACUCGUCCUCAACAUGAGGAUCACCCAUGUAAUAA					apparent Kd [1, 3]: 21.1 nM; apparent Kd [1, 4]: 30 nM
GGCCAUGGAAACAUGGCGGCGGCAUAAGCGCGAGGACCGGUACGGCCGCCACUCGGGCGACAUGAGGAUCACCCAUGUUCCUCAU					apparent Kd [1, 3]: 317 nM; apparent Kd [1, 4]: 541 nM
UUUAUUAUUGACUCGUUUUGGUAUUAAGAACGAGGACCGGUACGGCCGCCACUCGUGAUAUACAUGAGGAUCACCCAUGUUAGCA					apparent Kd [1, 5]: 15.1 nM; apparent Kd [1, 6]: 15.5 nM
UAAUAAGUACCGGUCCUCAGAUCCUCAUGUCGAGGACCGGUACGGCCGCCACUCGAAACAUGAGGAUCACCCAUGUAAUAAUAAU					apparent Kd [1, 3]: 39.5 nM; apparent Kd [1, 4]: 31.5 nM
ACAUGAGGAUCCGAUACCAGCCACAUGAGGAUCACCCAUGUAGUACAUGAGGAUCACCCAGGCCCUUGGCAGCGGACAUGAGGAU	178 nM	1900 nM			
GCACCAGGUACGGAUACCAGAAUUUGCCAAUUGGGUGAACAUGAGGAUCACCCAUGUUAUUUCCCUUGGCAGCCGUACCUGGUGC	8.75 nM	15.9 nM			
ACAUGAGGAUCACCCAUGUGCCGUCUUGAUACCAGACGCGAAGUAGUCCCUUGGCAGCAACUACGUGACGGUCGCGCAUGUGUAG	16.6 nM	28.6 nM			
CGCACAGAGAAUGAUACCAGCGAGGAAGCGACAUGAGGAUCACCCAUGUGCGAAUGAUCCCGCCCUUGGCAGCGUAAGUGAUCCC			111 nM	71.3 nM	
UCGUGUGUUUCGGAUACCAGUGUGGUCGAUACAUGAGGAUCACCCAUGUGAGAGGAGGUACACCCUUGGCAGCUGGCUGUUGCGG			72 nM	86.4 nM	
AUUUACAUGGUCAUAUAUAUAUCGUCAGAUACCAGACGAGAUAUUGUCCCUUGGCAGCUGUUACAUGAGGAUCACCCAUGUAAUU	85.8 nM	83.7 nM			
ACAUCCAGGUUAAUCGUGGACAUGGUCGAUACCAGUAUUUUAAUCUACCCUUGGCAGCGACAUGAGGAUCACCCAUGUGCGAUGA	14.3 nM	31.4 nM			
GAUGAUAUUGCAGAUACCAGACACAUGAGGAUCACCCAUGUCGUUGGGUAGCUGGGUCGUGUCCCUUGGCAGCUGCGAUAUCAUC	23.3 nM	138 nM			
ACUAGUUGUGCAGAUACCAGACAUGAGGAUCACCCAUGUUUGGGUUGUUCGCAACUUCCUGUCCCUUGGCAGCUGUACAUCUAGA	24.9 nM	138 nM			
GUGAGGUUUGAUGAUACCAGAUGUGGUGGGAACAUGAGGAUCACCCAUGUUGUGAAACAGGUCCCUUGGCAGCAUGAGAGAGCUU			47.8 nM	44.3 nM	

Sequence	apparent Kd [2, 7]	apparent Kd [2, 8]	apparent Kd [2, 9]	apparent Kd [2, 10]	further results
UGACAUUGCUGCGAUACCAGACAUGAGGAUCACCCAUGUACCAAGGUACCCGAAAGGAAUGUCCCUUGGCAGCGCAGCAAUGUCU	9.4 nM	21.2 nM			
GCACCAGGUACGGAUACCAGCUAUAGGCCCUAUGGGCGACAUGAGGAUCACCCAUGUAAUGGCCCUUGGCAGCUGUACCUGGUGC			169 nM	11.3 nM	
AAAAUAAAUAAAACACGUAACAUGAAGGAUACCAGACAGGAAACUGUCCCUUGGCAGCCUCUACAUGAGGAUCACCCAUGUCGUG				30.8 nM	
ACGAUACGACAUGAGGAUCACCCAUGUGAUACCAGCCUGGAAACAGGCCCUUGGCAGCACAAAUACUCCAGAAACGUAUCGAAAA	204 nM	469 nM			
ACCAGCACACAUGAUACCAGCGACAUGAGGAUCACCCAUGUACGGCGUGUAUCGAAAGGUUGCCCUUGGCAGCAUGAUAGUGCUA	12.8 nM	129 nM			
CGAAUACCAAUUGAUACCAGCAUGUUAACAUGAGGAUCACCCAUGUUAAGGAUAACAUAAUGCCCUUGGCAGCAACGUAAAUUCG			22.9 nM	13.5 nM	
GCUGGGUGCGCAAGGACCUGGCGUUGCGAUACCAGCACGGUAACGUGCCCUUGGCAGCGCACAUGAGGAUCACCCAUGUGGUGUU	276 nM	310 nM			
AACUGGAAAAGUGAUACCAGAGACAUGAGGAUCACCCAUGUACAUGAGGAUCACCCAUGUCUCCCUUGGCAGCACAAAAGGGAGA	30.6 nM	64.8 nM			
CGAUCUUUCGAAAGAAGGAUCGAUUCUGAUACCAGAGACGAAAGUCUCCCUUGGCAGCAGUGCCAACAUGAGGAUCACCCAUGUA			22.4 nM	21.3 nM	
UAUUUGGUGCGCGAGCGUUGGAUAAUUGAUACCAGUGAAGAAGAGCGCCCUUGGCAGCGAAUCCUAACAUGAGGAUCACCCAUGU			41 nM	56.7 nM	
UCCUCCUCCGGAAGGAGGAGGAGUUGCGAUACCAGCCCGGAAACGGGCCCUUGGCAGCGCACAUGAGGAUCACCCAUGUCAUGUU	18.4 nM	24.1 nM			
UCUUACUUGGUAGAUACCAGCGUGUUAUCUUUCUUUUGACAUGAGGAUCACCCAUGUAUAUGCCCUUGGCAGCUGCAUAGUGUGU			34.9 nM	35.1 nM	
UUAGAUAUGACGGAUACCAGCGUGUUGUAGAACAUGAGGAUCACCCAUGUAGUGAUCAUGCGCCCUUGGCAGCUGGUAUGUUUGG			262 nM	829 nM	
AAUUGCGUUGGUGAGGCGGUUAAUGGCGAUACCAGCGUGGAAACACGCCCUUGGCAGCGCCAAAACAUGAGGAUCACCCAUGUUA	73.5 nM	200 nM			
UGUAUGUGAAGUGAUACCAGUCCAUAAACUGGAACAUGAGGAUCACCCAUGUAAUGGGUGGACCCUUGGCAGCACUUCUCAUACU			122 nM	136 nM	
CCACACAUGAGGAUCACCCAUGUAAUUGAUACCAGAUUUAAAUGAGUCCCUUGGCAGCAGUGAGCUAGAGUUGUCGUAUAUAUGG			17 nM	18.9 nM	
GGAUAGAUAGGAGAUACCAGAUACAUAAACAUGAGGAUCACCCAUGUGUCUGCACUAAGUAUCCCUUGGCAGCUCGGAGAUCUGA			17.6 nM	15 nM	
AAAAUAAAUAAAACACGUAACAUGAAGGAUACCAGCCAGAAAACUGGCCCUUGGCAGCCUCUACAUGAGGAUCACCCAUGUCGUG			305 nM	28 nM	
AUUUAUUGUCGUGAUACCAGACAUACAUGAGGAUCACCCAUGUUAAGUAACAUUUUUUAGGUCCCUUGGCAGCACUUUUUAAUUA			26.1 nM	15.8 nM	
UGCGAUUGCUCAGAUACCAGACAUGAGGAUCACCCAUGUACCAAGGUAAAGAAAUAACGUGUCCCUUGGCAGCUGAGCAAUCGCU	10.2 nM	98.4 nM			
CUUGGUAGAUCCUAGCUGCCAAGAGGUGAUACCAGCAUCGAAAGAUGCCCUUGGCAGCACCAACAUGAGGAUCACCCAUGUAAUA			70.7 nM	339 nM	
CGUGAUCCCUGUGAUACCAGAAGUACAUGAGGAUCACCCAUGUCAAACACAAAACCAAGCUUCCCUUGGCAGCAUAGUCGUUAAG			238 nM	1310 nM	
ACAUAGAGAUUAAUCGUGGGCAUACUCGAUACCAGUAUUUUAACCUACCCUUGGCAGCGACAUGAGGAUCACCCAUGUGAGAUGA	22.2 nM	39.5 nM			
AUUUUUCUAUCAGAUACCAGACAACUCCAAACAUGAGGAUCACCCAUGUAUUGGGUGUUCGUCCCUUGGCAGCUGUUAAUGUUAA			16.9 nM	9.41 nM	
ACCUACACGGAGACGUGUAGGAGUAAUGAUACCAGCAUGGAGACAUGCCCUUGGCAGCGUUACAUGAGGAUCACCCAUGUACGUU	10.2 nM	14.1 nM			
AUGUCAUUGGUGUAGCUGUGAAAUGGCGAUACCAGCGUGGAAACACGCCCUUGGCAGCGCCAAAACAUGAGGAUCACCCAUGUUA	87.6 nM	272 nM			
